Published values of several laboratories.
Each line is one published result; the experiments were not run side by side.
Effect on: cell growth or viability

Structure (SMILES)	cell line	test	conditions	endpoint	value
COC(=O)COc1ccc(NC(=O)C2(c3cccc(C)c3)CC2)c(C)c1	U-937	ATP luminescence	72 h	GI50	6.8 µM
C=CC(=O)N1CCC[C@@H](n2nc(-c3ccc(Oc4ccccc4)cc3)c3c(N)ncnc32)C1	U-937	ATP luminescence	72 h	GI50	6.4 µM
COC(=O)COc1ccc(NC(=O)C2(c3ccc(Cl)cc3)CC2)c(C)c1	U-937	ATP luminescence	72 h	GI50	6 µM
CCn1c(-c2nonc2N)nc2c(C#CC(C)(C)O)ncc(OC[C@H]3CCCNC3)c21	UACC-903	resazurin	72 h	EC50	83 µM
Cn1nnc2c(C(N)=O)ncn2c1=O	SNU1			EC50	243 µM
C=CC(=O)N1CCN(c2nc(=O)n(-c3c(C)ccnc3C(C)C)c3nc(-c4c(O)cccc4F)c(F)cc23)[C@@H](C)C1	LS-513		5 days	EC50	> 10 µM
Cc1cc(=O)oc2ccc(-c3cc(-c4ccccc4)nc(N)n3)c(O)c12	KB	MTT	8 µg/mL, 72 h	inhibition	0%
COC(=O)COc1cccc(NC(=O)C2(c3cccc(C)c3)CC2)c1	U-937	ATP luminescence	72 h	GI50	> 200 µM
COc1ccc(-c2cc(-c3ccc4oc(=O)cc(C)c4c3O)nc(N)n2)cc1	KB	MTT	128 µg/mL, 72 h	inhibition	28%
COc1cc(Nc2nccc(-c3cnn4nc(OC)ccc34)n2)cc(C(F)(F)F)c1	SNU1	ATP luminescence		IC50	0.19 µM
Cc1cc(=O)oc2ccc(-c3cc(-c4cccc(Cl)c4)nc(N)n3)c(O)c12	KB	MTT	2 µg/mL, 72 h	inhibition	0%
COC(=O)COc1ccc(NC(=O)C2(c3ccc(Cl)cc3)CC2)cc1Br	U-937	ATP luminescence	72 h	GI50	1.6 µM
Cc1ccc(-c2cc(-c3ccc4oc(=O)cc(C)c4c3O)nc(N)n2)cc1	KB	MTT	8 µg/mL, 72 h	inhibition	0%
CC#CC(=O)N1CC[C@@H](n2cc(-c3ccc(Oc4c(F)cccc4F)cc3)c3c(N)n[nH]c(=O)c32)C1	MINO	ATP luminescence	72 h	GI50	5.18 µM
